# pIC50, pKd: −log10 of the molar value. Active and inactive are the calls of the source. The rule behind the calls is not given here.
# Assays:
# Homo sapiens [1] = organism: Homo sapiens; assay: Selectivity for human NTMT1 over human PRDMT8 at 100 uM
# Procedure, shortened: (§1)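 Panel of 41 PKMTs, PRMTs, DNMTs and NTMT1/2, tested at 100 µM compound in duplicate (n=2).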
# Homo sapiens [2] = organism: Homo sapiens; assay: Selectivity for human NTMT1 over human SUV420H1TV2 at 100 uM
# Procedure, shortened: (§2)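 Single-point panel screen against 41 PKMTs, PRMTs, DNMTs and NTMT1/2. Each compound was tested at 100 µM, in duplicate (n=2).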
# Homo sapiens [3] = organism: Homo sapiens; assay: Selectivity for human NTMT2 over human SET1b complex at 100 uM; procedure, shortened: as §2
# Homo sapiens [4] = organism: Homo sapiens; assay: Selectivity for human NTMT1 over human MLL3 complex at 100 uM; procedure, shortened: as §1
# Homo sapiens [5] = organism: Homo sapiens; assay: Selectivity for human NTMT1 over human EZH1 complex at 100 uM; procedure, shortened: as §1
# Homo sapiens [6] = organism: Homo sapiens; assay: Selectivity for human NTMT2 over human DNMT3b/3L at 100 uM; procedure, shortened: as §2
# Homo sapiens [7] = organism: Homo sapiens; assay: Selectivity for human NTMT2 over human SMYD2 at 100 uM; procedure, shortened: as §2
# [8] = target: Protein arginine N-methyltransferase 1 (Rattus norvegicus, UniProt Q63009); assay: Inhibition of rat His6-tagged PRMT1 expressed in Escherichia coli BL21(DE3) using H4-21 peptide as substrate preincubated for 10 mins in presence of SAM followed by substrate addition by fluorescence assay
# Homo sapiens [9] = organism: Homo sapiens; assay: Selectivity for human NTMT2 over human NSD2 T1150A mutant at 100 uM; procedure, shortened: as §2
# Homo sapiens [10] = organism: Homo sapiens; assay: Selectivity for human NTMT1 over human DOT1L at 100 uM; procedure, shortened: as §1
# Homo sapiens [11] = organism: Homo sapiens; assay: Selectivity for human NTMT1 over human MLL2 complex at 100 uM; procedure, shortened: as §1
# Homo sapiens [12] = organism: Homo sapiens; assay: Selectivity for human NTMT2 over human PRDMT6 at 100 uM; procedure, shortened: as §2
# Homo sapiens [13] = organism: Homo sapiens; assay: Selectivity for human NTMT1 over human PRDMT5/MEP50 complex at 100 uM; procedure, shortened: as §1
# Homo sapiens [14] = organism: Homo sapiens; assay: Selectivity for human NTMT1 over human DNMT1 at 100 uM; procedure, shortened: as §1
# [15] = target: T1, N-terminal Xaa-Pro-Lys N-methyltransferase 1 (Homo sapiens) (UniProt Q9BV86); assay: Competitive inhibition of recombinant human full-length His6-tagged NTMT1 (1 to 222 residues) expressed in Escherichia coli BL21-CodonPlus(DE3)-RIL competent cells pre-incubated for 10 mins in presence of fixed SAM and SAHH before varying levels of RCC1-6 addition and measured after 15 mins by fluorescence based SAHH-coupled assay; conditions: time 25.0 min
# T1 sequence (whole entry): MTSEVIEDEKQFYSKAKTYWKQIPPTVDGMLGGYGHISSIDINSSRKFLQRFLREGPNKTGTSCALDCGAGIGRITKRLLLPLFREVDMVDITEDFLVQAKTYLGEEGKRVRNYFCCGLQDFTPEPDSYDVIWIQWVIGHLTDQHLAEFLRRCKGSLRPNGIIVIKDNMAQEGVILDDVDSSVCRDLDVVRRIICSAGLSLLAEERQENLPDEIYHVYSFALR
# Procedure, shortened: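 After 10 min at 37 °C, started with RCC1-6 at 0.5, 1, 1.5, 2, 4 or 8 µM. Read Ex 370/Em 500 nm for 15 min at 37 °C. Triplicate IC50 at each level plotted against [RCC1-6]/Km.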
# Homo sapiens [16] = organism: Homo sapiens; assay: Selectivity for human NTMT1 over human DNMT3a at 100 uM; procedure, shortened: as §1
# Homo sapiens [17] = organism: Homo sapiens; assay: Selectivity for human NTMT2 over human MLL2 complex at 100 uM; procedure, shortened: as §2
# Homo sapiens [18] = organism: Homo sapiens; assay: Selectivity for human NTMT2 over human PRDMT7 at 100 uM; procedure, shortened: as §2
# [19] = target: N-terminal Xaa-Pro-Lys N-methyltransferase 2 (Homo sapiens, UniProt Q5VVY1); assay: Binding affinity to recombinant human full-length His6-tagged NTMT2 by ITC assay
# Procedure, shortened: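 ITC at 25 °C. Purified protein (NTMT1 for line 1, NTMT2 for line 2) in 20 mM Tris-HCl pH 7.5, 150 mM NaCl, 0.5 mM TCEP at 30–50 µM final. Compound at 0.5–1 mM in the same buffer, titrated in as 26 injections of 10 µl, 180 s apart, reference power 15 µcal/sec.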
# Homo sapiens [20] = organism: Homo sapiens; assay: Selectivity for human NTMT2 over human SETD2 at 100 uM; procedure, shortened: as §2
# Homo sapiens [21] = organism: Homo sapiens; assay: Selectivity for human NTMT2 over human EZH1 complex at 100 uM; procedure, shortened: as §2
# [22] = target: T1, N-terminal Xaa-Pro-Lys N-methyltransferase 1 (Homo sapiens); assay: Substrate activity at recombinant human full-length His6-tagged NTMT1 (1 to 222 residues) expressed in Escherichia coli BL21-CodonPlus(DE3)-RIL competent cells by MALDI-MS analysis
# Homo sapiens [23] = organism: Homo sapiens; assay: Selectivity for human NTMT2 over human DNMT3a at 100 uM; procedure, shortened: as §2
# Homo sapiens [24] = organism: Homo sapiens; assay: Selectivity for human NTMT2 over human SET8 at 100 uM; procedure, shortened: as §2
# Homo sapiens [25] = organism: Homo sapiens; assay: Selectivity for human NTMT2 over human DNMT3b at 100 uM; procedure, shortened: as §2
# Homo sapiens [26] = organism: Homo sapiens; assay: Selectivity for human NTMT1 over human NSD2 E1099K mutant at 100 uM; procedure, shortened: as §1
# Homo sapiens [27] = organism: Homo sapiens; assay: Selectivity for human NTMT2 over human NSD2 E1099K mutant at 100 uM; procedure, shortened: as §2
# Homo sapiens [28] = organism: Homo sapiens; assay: Selectivity for human NTMT2 over human PRDMT3 at 100 uM; procedure, shortened: as §2
# Homo sapiens [29] = organism: Homo sapiens; assay: Selectivity for human NTMT2 over human G9a at 100 uM; procedure, shortened: as §2
# [30] = target: T1, N-terminal Xaa-Pro-Lys N-methyltransferase 1 (Homo sapiens); assay: Non-competitive inhibition of recombinant human full-length His6-tagged NTMT1 (1 to 222 residues) expressed in Escherichia coli BL21-CodonPlus(DE3)-RIL competent cells pre-incubated for 10 mins in presence of varying levels of SAM and SAHH before fixed level of RCC1-6 addition and measured after 15 mins by fluorescence based SAHH-coupled assay; conditions: time 25.0 min
# Procedure, shortened: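 Same SAHH-coupled ThioGlo1 set-up as the substrate series: 25 mM Tris pH 7.4, 50 mM KCl, 10 µM SAHH, 0.2 µM NTMT1, 15 µM ThioGlo1, inhibitor 0–100 µM. […] Triplicate IC50 at each SAM level plotted against [SAM]/Km.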
# Homo sapiens [31] = organism: Homo sapiens; assay: Selectivity for human NTMT1 over human PRDMT6 at 100 uM; procedure, shortened: as §1
# Homo sapiens [32] = organism: Homo sapiens; assay: Selectivity for human NTMT1 over human SET7/9 at 100 uM; procedure, shortened: as §1
# Homo sapiens [33] = organism: Homo sapiens; assay: Selectivity for human NTMT2 over human EZH2 complex Y641F mutant at 100 uM; procedure, shortened: as §2
# Homo sapiens [34] = organism: Homo sapiens; assay: Selectivity for human NTMT1 over human NSD3 at 100 uM; procedure, shortened: as §1
# [35] = target: T2, N-terminal Xaa-Pro-Lys N-methyltransferase 1 (Homo sapiens, UniProt Q9BV86); assay: Inhibition of recombinant human full-length His6-tagged NTMT1 (1 to 222 residues) expressed in Escherichia coli BL21-CodonPlus(DE3)-RIL competent cells pre-incubated for 10 mins in presence of SAM and SAHH before RCC1-6 addition and measured after 15 mins by fluorescence based SAHH-coupled assay
# T2 sequence (Q9BV86 whole entry): T1 sequence (whole entry)
# Procedure, shortened: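 Pre-incubated 10 min at 37 °C, then started with RCC1-6 (10 µL of 50 µM stock in 100 µL). Line 11 screened at 30 µM; line 12 used 0–100 µM three-fold series, four-parameter fit. Triplicate.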
# Homo sapiens [36] = organism: Homo sapiens; assay: Selectivity for human NTMT2 over human PRDMT4 at 100 uM; procedure, shortened: as §2
# Homo sapiens [37] = organism: Homo sapiens; assay: Selectivity for human NTMT2 over human PRDMT1 at 100 uM; procedure, shortened: as §2
# Protein arginine N-methyltransferase 1, sequence (Q63009 whole entry): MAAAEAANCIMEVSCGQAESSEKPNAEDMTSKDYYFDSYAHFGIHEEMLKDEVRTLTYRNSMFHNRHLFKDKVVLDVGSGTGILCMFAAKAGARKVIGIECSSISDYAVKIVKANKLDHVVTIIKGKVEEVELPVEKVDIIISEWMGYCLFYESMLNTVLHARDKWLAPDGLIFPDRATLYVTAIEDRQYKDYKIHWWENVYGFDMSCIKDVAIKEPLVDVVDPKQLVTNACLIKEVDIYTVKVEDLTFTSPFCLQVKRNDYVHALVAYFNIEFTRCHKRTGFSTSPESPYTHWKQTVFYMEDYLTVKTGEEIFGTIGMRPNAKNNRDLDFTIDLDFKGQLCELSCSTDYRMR
# N-terminal Xaa-Pro-Lys N-methyltransferase 2, sequence (Q5VVY1 whole entry): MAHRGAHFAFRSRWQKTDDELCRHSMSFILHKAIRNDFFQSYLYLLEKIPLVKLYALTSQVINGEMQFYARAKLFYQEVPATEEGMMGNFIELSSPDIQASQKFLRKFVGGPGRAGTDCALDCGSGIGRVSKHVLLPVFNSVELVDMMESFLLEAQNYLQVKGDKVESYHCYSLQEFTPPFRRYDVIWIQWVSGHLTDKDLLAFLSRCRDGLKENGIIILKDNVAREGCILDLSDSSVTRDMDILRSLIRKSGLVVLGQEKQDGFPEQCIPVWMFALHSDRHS
structure (smiles),measurement,setting,value
N=C(N)NCCC[C@H](NC(=O)[C@H](CCCCN)NC(=O)[C@@H]1CCCN1C(=O)Cc1ccc(O)cc1)C(N)=O,Selectivity ratio,Homo sapiens [1],> 100
same,Selectivity ratio,Homo sapiens [2],> 100
same,Selectivity ratio,Homo sapiens [3],> 100
same,Selectivity ratio,Homo sapiens [4],> 100
same,Selectivity ratio,Homo sapiens [5],> 100
same,Selectivity ratio,Homo sapiens [6],> 100
same,Selectivity ratio,Homo sapiens [7],> 100
same,pIC50,[8],< 4.00
same,Selectivity ratio,Homo sapiens [9],> 100
same,Selectivity ratio,Homo sapiens [10],> 100
same,Selectivity ratio,Homo sapiens [11],> 100
same,Selectivity ratio,Homo sapiens [12],> 100
same,Selectivity ratio,Homo sapiens [13],> 100
same,Selectivity ratio,Homo sapiens [14],> 100
same,inhibition,[15],Active
same,Selectivity ratio,Homo sapiens [16],> 100
same,Selectivity ratio,Homo sapiens [17],> 100
same,Selectivity ratio,Homo sapiens [18],> 100
same,pKd,[19],5.43
same,Selectivity ratio,Homo sapiens [20],> 100
same,Selectivity ratio,Homo sapiens [21],> 100
same,Activity,[22],inactive
same,Selectivity ratio,Homo sapiens [23],> 100
same,Selectivity ratio,Homo sapiens [24],> 100
same,Selectivity ratio,Homo sapiens [25],> 100
same,Selectivity ratio,Homo sapiens [26],> 100
same,Selectivity ratio,Homo sapiens [27],> 100
same,Selectivity ratio,Homo sapiens [28],> 100
same,Selectivity ratio,Homo sapiens [29],> 100
same,inhibition,[30],Active
same,Selectivity ratio,Homo sapiens [31],> 100
same,Selectivity ratio,Homo sapiens [32],> 100
same,Selectivity ratio,Homo sapiens [33],> 100
same,Selectivity ratio,Homo sapiens [34],> 100
same,pIC50,[35],6.05
same,Selectivity ratio,Homo sapiens [36],> 100
same,Selectivity ratio,Homo sapiens [37],> 100

# From ChEMBL document CHEMBL4725283, “Selective Peptidomimetic Inhibitors of NTMT1/2: Rational Design, Synthesis, Characterization, and Crystallographic Studies” (J Med Chem, 2020)
